We go through 18 compounds from ChEMBL document CHEMBL1123760, “Synthesis and oral antifungal activity of novel azolylpropanolones and related compounds” (1987).

Assay type in all cases: functional
One experiment concerns Aspergillus fumigatus. Briefly: In vitro antifungal activity against Aspergillus fumigatus. A digest of the protocol: (§1)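 Broth microdilution MIC in Sabouraud's glucose broth; final inocula 1 × 10^5 cells/mL (yeast) or 1 × 10^5 conidia/mL (mold and dermatophyte).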
The test system of experiment [1] is Candida albicans. The experiment in a line: Minimum effective concentration for inhibition of pseudomycelium formation in Candida albicans. Particulars: for minimal effective concentration: Candida albicans, read-out: MEC. The method, boiled down: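 C. albicans KE-2 (clinical isolate) at a final 1 × 10^6 yeast cells/mL in EMEM with 20% calf serum; compounds diluted by the same microtiter system as for MICs. After incubation, wells were Giemsa-stained (5% in phosphate buffer) and read by microscope. MEC is the lowest concentration preventing typical pseudomycelium formation.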

In another experiment the test system is Trichophyton benhamiae. The experiment in a line: In vitro antifungal activity against Trichophyton asteroides. The method, boiled down: as §1
The next experiment concerns Mus musculus. The experiment in a line: Ratio of in vivo number of survivors / total infected. Set-up: reference not given here.
Experiment [2] relates to Candida albicans. The experiment in a line: In vitro antifungal activity against Candida albicans. A digest of the protocol:
as §1

Setting [3] is: Aspergillus fumigatus, read-out: MIC.
Setting [4] is: Trichophyton benhamiae, read-out: MIC.
The mark [5] stands for this setting: Candida albicans, read-out: MIC.

In brackets after ≈: the same amount, converted by molar mass.

With `O=C(c1ccc(Cl)cc1)C(O)(Cn1cncn1)c1ccc(Cl)cc1Cl` (centres undefined), the values for the MIC in the experiment with Aspergillus fumigatus (setting [3]), in the experiment with Trichophyton benhamiae (setting [4]) and in the experiment with Candida albicans [2] (setting [5]) were above 100 µg/mL, 0.1 µg/mL (≈ 0.252 µM) and above 100 µg/mL, respectively. The minimal effective concentration in the experiment with Candida albicans [1] worked out at 1.25 µg/mL. In addition, in the experiment on Mus musculus, the No. of survivors was determined as 7.

As for `Cc1ccc(C(=O)C(O)(Cn2cncn2)c2ccccc2Cl)cc1` (centres undefined), the MIC in the experiment on Aspergillus fumigatus (setting [3]) was above 100 µg/mL; with Trichophyton benhamiae (setting [4]), 0.8 µg/mL (≈ 2.34 µM); in the experiment on Candida albicans [2] (setting [5]), above 100 µg/mL. Moreover, in the experiment with Candida albicans [1], the minimal effective concentration was 2.5 µg/mL. The No. of survivors in the experiment with Mus musculus was found to be 1.

Turning to `O=C(c1ccccc1Cl)C(O)(Cn1cncn1)c1ccccc1Cl` (centres undefined), the results for the minimal inhibitory concentration (MIC) in the experiment on Aspergillus fumigatus (setting [3]), in the experiment on Trichophyton benhamiae (setting [4]) and in the experiment with Candida albicans [2] (setting [5]) were 50 µg/mL (≈ 138 µM), 0.1 µg/mL (≈ 0.276 µM) and 50 µg/mL (≈ 138 µM), respectively. For the same compound, the minimal effective concentration in the experiment on Candida albicans [1] amounted to 0.08 µg/mL. Moreover, in the experiment on Mus musculus, the No. of survivors was found to be 2.

Take `OC(c1ccccc1Cl)C(O)(Cn1cncn1)c1ccc(F)cc1` (centres undefined): the MIC with Aspergillus fumigatus (setting [3]) is above 100 µg/mL; in the experiment on Trichophyton benhamiae (setting [4]), 0.8 µg/mL (≈ 2.3 µM); in the experiment with Candida albicans [2] (setting [5]), above 100 µg/mL. Moreover, the minimal effective concentration in the experiment on Candida albicans [1] turned out to be 10 µg/mL. Moreover, the No. of survivors in the experiment with Mus musculus was 0.

Consider `CCCCC(O)(Cn1cncn1)C(=O)c1ccc(Cl)cc1` (centres undefined), for which the figures for the MIC in the experiment with Aspergillus fumigatus (setting [3]), in the experiment on Trichophyton benhamiae (setting [4]) and in the experiment on Candida albicans [2] (setting [5]) were 100 µg/mL (≈ 325 µM), 0.2 µg/mL (≈ 0.65 µM) and 100 µg/mL (≈ 325 µM), respectively. Besides, the minimal effective concentration in the experiment on Candida albicans [1] was found to be 0.31 µg/mL. For the same compound, in the experiment on Mus musculus, the No. of survivors came out at 2.

On to `CCC(=O)C(O)(Cn1cncn1)c1ccc(Cl)cc1Cl` (centres undefined), for which the minimum inhibitory concentration (MIC) in the experiment on Aspergillus fumigatus (setting [3]) amounted to 100 µg/mL (≈ 318 µM); with Trichophyton benhamiae (setting [4]), 0.1 µg/mL (≈ 0.318 µM); in the experiment on Candida albicans [2] (setting [5]), 100 µg/mL (≈ 318 µM). Moreover, the minimal effective concentration with Candida albicans [1] was determined as 0.04 µg/mL. In addition, the No. of survivors with Mus musculus stood at 2.

Regarding `CC(C)CC(=O)C(O)(Cn1cncn1)c1ccc(Cl)cc1` (centres undefined), the results for the MIC in the experiment with Aspergillus fumigatus (setting [3]), with Trichophyton benhamiae (setting [4]) and in the experiment on Candida albicans [2] (setting [5]) were 50 µg/mL (≈ 162 µM), 0.1 µg/mL (≈ 0.325 µM) and 100 µg/mL (≈ 325 µM), respectively. Also, the minimal effective concentration in the experiment on Candida albicans [1] turned out to be 0.04 µg/mL. Moreover, in the experiment with Mus musculus, the No. of survivors is 0.

Take `O=S1O[C@H](c2ccc(Cl)cc2Cl)[C@@](Cn2cncn2)(c2ccc(Cl)cc2)O1` (some centres undefined): the results for the MIC in the experiment on Aspergillus fumigatus (setting [3]), with Trichophyton benhamiae (setting [4]) and with Candida albicans [2] (setting [5]) were above 100 µg/mL, 0.1 µg/mL (≈ 0.225 µM) and 100 µg/mL (≈ 225 µM), respectively. In the experiment with Candida albicans [1], the minimal effective concentration was found to be 0.08 µg/mL. In the experiment with Mus musculus, the No. of survivors stood at 5.

In the case of `O=S1O[C@H](c2ccc(Cl)cc2Cl)[C@](Cn2cncn2)(c2ccc(Cl)cc2)O1` (some centres undefined), the MIC in the experiment with Aspergillus fumigatus (setting [3]) is above 100 µg/mL; with Trichophyton benhamiae (setting [4]), 0.1 µg/mL (≈ 0.225 µM); in the experiment with Candida albicans [2] (setting [5]), 100 µg/mL (≈ 225 µM). In the experiment on Candida albicans [1], the minimal effective concentration came out at 0.02 µg/mL. In addition, in the experiment with Mus musculus, the No. of survivors was 7.

For the compound `O=C(c1ccc(Cl)cc1)C(O)(Cn1ccnc1)c1ccc(Cl)cc1Cl` (centres undefined), the MIC was above 100 µg/mL in the experiment on Aspergillus fumigatus (setting [3]), 0.1 µg/mL (≈ 0.253 µM) with Trichophyton benhamiae (setting [4]) and above 100 µg/mL in the experiment with Candida albicans [2] (setting [5]). Moreover, the minimal effective concentration in the experiment with Candida albicans [1] was found to be 2.5 µg/mL. Further, in the experiment with Mus musculus, the No. of survivors is 0.

As for `O=C(c1ccccc1Cl)C(O)(Cn1ccnc1)c1ccccc1Cl` (centres undefined), the MIC was above 100 µg/mL in the experiment on Aspergillus fumigatus (setting [3]), 0.1 µg/mL (≈ 0.277 µM) in the experiment on Trichophyton benhamiae (setting [4]) and above 100 µg/mL in the experiment with Candida albicans [2] (setting [5]). The minimal effective concentration with Candida albicans [1] worked out at 2.5 µg/mL. Further, the No. of survivors in the experiment with Mus musculus was found to be 2.

For the compound `CCCCC(=O)C(O)(Cn1cncn1)c1ccc(Cl)cc1Cl` (centres undefined), the MIC is above 100 µg/mL in the experiment on Aspergillus fumigatus (setting [3]), 0.1 µg/mL (≈ 0.292 µM) in the experiment with Trichophyton benhamiae (setting [4]) and 50 µg/mL (≈ 146 µM) in the experiment on Candida albicans [2] (setting [5]). In addition, the minimal effective concentration with Candida albicans [1] worked out at 0.04 µg/mL. In the experiment with Mus musculus, the No. of survivors was 2.

Take `O=C1O[C@H](c2ccc(Cl)cc2Cl)[C@@](Cn2cncn2)(c2ccc(Cl)cc2)O1`: the results for the minimum inhibitory concentration (MIC) in the experiment with Aspergillus fumigatus (setting [3]), in the experiment with Trichophyton benhamiae (setting [4]) and with Candida albicans [2] (setting [5]) were above 100 µg/mL, 0.1 µg/mL (≈ 0.235 µM) and 50 µg/mL (≈ 118 µM), respectively. Further, the minimal effective concentration with Candida albicans [1] was determined as 0.63 µg/mL. Also, in the experiment with Mus musculus, the No. of survivors is recorded as 8.

As to `CC(C)C(=O)C(O)(Cn1cncn1)c1ccc(Cl)cc1` (stereo in doubt; 36), the MIC in the experiment with Aspergillus fumigatus (setting [3]) turned out to be 12.5 µg/mL (≈ 42.6 µM); with Trichophyton benhamiae (setting [4]), 0.1 µg/mL (≈ 0.34 µM); in the experiment on Candida albicans [2] (setting [5]), 100 µg/mL (≈ 340 µM). In addition, in the experiment with Candida albicans [1], the minimal effective concentration turned out to be 0.04 µg/mL. For the same compound, the No. of survivors with Mus musculus is listed as 7.

On to `O=C(c1ccccc1)C(O)(Cn1cncn1)c1ccccc1` (centres undefined), for which the MIC in the experiment with Aspergillus fumigatus (setting [3]) is above 100 µg/mL; in the experiment on Trichophyton benhamiae (setting [4]), 12.5 µg/mL (≈ 42.6 µM); with Candida albicans [2] (setting [5]), above 100 µg/mL. Besides, in the experiment on Candida albicans [1], the minimal effective concentration is above 20 µg/mL. In addition, in the experiment with Mus musculus, the No. of survivors amounted to 0.

As for `CC(O)(c1ccc(F)cc1)C(O)(Cn1cncn1)c1ccc(Cl)cc1` (stereo in doubt; 162), the minimum inhibitory concentration (MIC) is 100 µg/mL (≈ 276 µM) against Aspergillus fumigatus, 0.1 µg/mL (≈ 0.276 µM) against Trichophyton benhamiae and above 100 µg/mL against Candida albicans [2]. In addition, the MEC with Candida albicans [1] was 0.08 µg/mL. Moreover, the No. of survivors with Mus musculus is recorded as 8.

As for `O=C(C1CCCC1)C(O)(Cn1cncn1)c1ccc(Cl)cc1Cl` (centres undefined), the MIC with Aspergillus fumigatus (setting [3]) was above 100 µg/mL; in the experiment on Trichophyton benhamiae (setting [4]), 0.1 µg/mL (≈ 0.282 µM); in the experiment on Candida albicans [2] (setting [5]), 50 µg/mL (≈ 141 µM). In addition, the minimal effective concentration with Candida albicans [1] was found to be 0.02 µg/mL. Moreover, the No. of survivors in the experiment with Mus musculus is on record as 0.

`CC(O)(c1ccc(F)cc1)C(O)(Cn1cncn1)c1ccc(F)cc1` (stereo in doubt; 160): the values for the MIC in the experiment with Aspergillus fumigatus and in the experiment on Trichophyton benhamiae were 25 µg/mL (≈ 72.4 µM) and 0.1 µg/mL (≈ 0.29 µM), respectively. Moreover, in the experiment with Candida albicans [1], the MEC is 0.16 µg/mL. The No. of survivors in the experiment on Mus musculus stood at 2.

As usually defined, the MIC is the lowest concentration found to suppress growth.
